Measurements from ChEMBL document CHEMBL1124089, “Binaltorphimine-related bivalent ligands and their kappa opioid receptor antagonist selectivity” (J Med Chem, 1988).

Key:
[1] = target: Delta-type opioid receptor (Mus musculus) (UniProt P32300); experiment: Antagonistic activity for Opioid receptor delta 1 in mouse vas deferens at 200 nM; type: functional, tissue-based
[2] = target: Mu-type opioid receptor (Cavia porcellus) (UniProt P97266); experiment: Antagonistic activity for Opioid receptor mu 1 in guinea pig ileal longitudinal muscle at 200 nM; type: functional
Chain of Mu-type opioid receptor (Cavia porcellus) (P97266 whole entry): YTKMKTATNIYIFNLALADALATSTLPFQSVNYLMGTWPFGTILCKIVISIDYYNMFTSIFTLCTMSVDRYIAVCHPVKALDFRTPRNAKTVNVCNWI

[3] = target: Kappa-type opioid receptor (Cavia porcellus) (UniProt P41144); experiment: Antagonistic activity for Opioid receptor kappa 1 in guinea pig ileal longitudinal muscle at 200 nM; type: functional
Chain of Kappa-type opioid receptor (Cavia porcellus) (P41144 whole entry): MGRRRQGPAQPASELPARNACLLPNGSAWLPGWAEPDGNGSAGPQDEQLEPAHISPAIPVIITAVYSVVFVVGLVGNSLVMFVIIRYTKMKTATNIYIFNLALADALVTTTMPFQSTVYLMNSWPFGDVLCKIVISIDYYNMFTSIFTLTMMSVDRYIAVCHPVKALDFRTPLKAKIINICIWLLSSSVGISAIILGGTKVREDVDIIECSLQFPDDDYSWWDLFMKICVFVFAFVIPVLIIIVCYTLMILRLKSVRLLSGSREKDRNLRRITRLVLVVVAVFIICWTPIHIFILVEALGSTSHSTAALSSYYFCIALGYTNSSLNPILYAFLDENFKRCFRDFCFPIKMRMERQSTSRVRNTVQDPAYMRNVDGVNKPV

[4] = target: Delta-type opioid receptor (Mus musculus) (UniProt P32300); experiment: Ratio of IC50 DADLE and antagonist binding to delta opioid receptor
[5] = target: T1, Opioid receptor (mu and kappa) (Cavia porcellus) (UniProt P41144+P97266); experiment: Ratio of IC50 ethylketazocine and antagonist binding to opioid receptor; type: protein assay
T1 sequence (P41144 whole entry, looked up): as the sequence (P41144 whole entry) above
T1 sequence (P97266 whole entry, looked up): as the sequence (P97266 whole entry) above

[6] = Ratio of IC50 morphine and antagonist binding to opioid receptor
[7] = Ratio of antagonistic activity for delta and kappa receptors; type: functional
How it was run: (§1)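 Selectivity ratios mu/kappa and delta/kappa calculated from Ke values; Ke = [antagonist]/(IC50 ratio − 1), using ethylketazocine (kappa) and morphine (mu) in GPI and DADLE (delta) in MVD.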

[8] = target: T1, Opioid receptor (mu and kappa) (Cavia porcellus); experiment: Ratio of antagonistic activity for mu and kappa receptors; type: functional; how it was run: as §1
[9] = target: Delta-type opioid receptor (Mus musculus) (UniProt P32300); experiment: Antagonistic activity for Opioid receptor delta 1 in mouse vas deferens preparation at 100 nM; type: functional
[10] = target: Mu-type opioid receptor (Cavia porcellus) (UniProt P97266); experiment: Antagonistic activity for Opioid receptor mu 1 in guinea pig ileal longitudinal muscle at 100 nM; type: functional
[11] = target: Kappa-type opioid receptor (Cavia porcellus) (UniProt P41144); experiment: Antagonistic activity for Opioid receptor kappa 1 of guinea pig ileal longitudinal muscle at 100 nM; type: functional
[12] = target: Delta-type opioid receptor (Mus musculus) (UniProt P32300); conditions: Vas deferens, 200 nM
[13] = target: Mu-type opioid receptor (Cavia porcellus) (UniProt P97266); conditions: 20 nM
[14] = target: Delta-type opioid receptor (Mus musculus) (UniProt P32300); experiment: Ratio of IC50 DADLE and antagonist binding to delta opioid receptor; Not calculated
[15] = target: Mu-type opioid receptor (Cavia porcellus) (UniProt P97266); conditions: 100 nM
[16] = target: Delta-type opioid receptor (Mus musculus) (UniProt P32300); conditions: Vas deferens, 20 nM
[17] = target: Kappa-type opioid receptor (Cavia porcellus) (UniProt P41144); experiment: Antagonistic activity for Opioid receptor kappa 1 in guinea pig ileal longitudinal muscle at 20 nM; type: functional
[18] = target: Delta-type opioid receptor (Mus musculus, UniProt P32300); experiment: Agonistic activity in mouse vas deferens; type: functional, tissue-based
Chain of Delta-type opioid receptor (P32300 whole entry): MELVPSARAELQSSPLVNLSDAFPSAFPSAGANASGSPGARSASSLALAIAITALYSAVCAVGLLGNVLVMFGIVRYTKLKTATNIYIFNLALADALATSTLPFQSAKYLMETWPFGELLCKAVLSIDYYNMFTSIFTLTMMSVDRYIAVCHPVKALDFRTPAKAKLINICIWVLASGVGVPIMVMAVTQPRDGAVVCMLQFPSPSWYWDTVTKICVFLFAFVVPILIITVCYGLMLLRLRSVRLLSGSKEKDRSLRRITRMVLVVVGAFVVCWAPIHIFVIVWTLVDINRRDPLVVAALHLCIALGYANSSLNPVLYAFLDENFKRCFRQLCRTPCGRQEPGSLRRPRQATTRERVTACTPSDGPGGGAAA

[19] = target: T2, Opioid receptor (mu and kappa) (Cavia porcellus, UniProt P41144+P97266); experiment: Agonistic activity in guinea pig ileal longitudinal muscle; type: functional, tissue-based, Muscle tissue
[20] = target: T2, Opioid receptor (mu and kappa); experiment: Agonistic activity in guinea pig ileal longitudinal muscle after beta-FNA (200 nM) 60 min treatment; type: functional, tissue-based, Muscle tissue
How it was run: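 GPI pretreated with beta-FNA so that functional mu receptors are absent; agonist IC50 determined in this tissue and compared with IC50 in untreated GPI.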

Chain of Delta-type opioid receptor (Mus musculus) (P32300 whole entry): as above

Row | SMILES | Ratio [4] | Ratio [5] | Ratio [6] | Selectivity ratio [7] | Selectivity ratio [8] | Ke [11] [nM] | IC50 [18] [nM] | IC50 [19] [nM] | also measured
1 | COc1ccc2c3c1O[C@H]1c4[nH]c5c(c4C[C@@]4(O)[C@@H](C2)N(CC2CC2)CC[C@]314)C[C@@]1(O)[C@H]2Cc3ccc(O)c4c3[C@@]1(CCN2CC1CC1)[C@H]5O4 | 5.4 | 153 | 6.3 | 35 | 29 |  |  |  | Ke [1]: 45 nM; Ke [2]: 38 nM; Ke [3]: 1.3 nM
2 | CC(=O)O[C@@]12Cc3c([nH]c4c3C[C@@]3(OC(C)=O)[C@H]5Cc6ccc(O)c7c6[C@@]3(CCN5CC3CC3)[C@H]4O7)[C@@H]3Oc4c(O)ccc5c4[C@@]31CCN(CC1CC1)[C@@H]2C5 | 9.2 | 261 | 3.4 | 32 | 111 | 0.38 |  |  | Ke [9]: 12 nM; Ke [10]: 42 nM
3 | Oc1ccc2c3c1O[C@H]1c4[nH]c5c(c4C[C@@]4(O)[C@@H](C2)N(CC2CC2)CC[C@]314)C[C@@]1(O)[C@H]2Cc3ccc(O)c4c3[C@@]1(CCN2CC1CC1)[C@H]5O4 | 2 | 49.1 | 2.6 | 49 | 32 | 0.41 |  |  | Ke [12]: 20 nM; Ke [13]: 13 nM
4 | CC(=O)Oc1ccc2c3c1O[C@H]1c4[nH]c5c(c4C[C@@]4(OC(C)=O)[C@@H](C2)N(CC2CC2)CC[C@]314)C[C@@]1(OC(C)=O)[C@H]2Cc3ccc(OC(C)=O)c4c3[C@@]1(CCN2CC1CC1)[C@H]5O4 |  | 1.6 | 1.2 |  |  |  |  |  | Ratio [14]: 1.4
5 | Cn1c2c(c3c1[C@@H]1Oc4c(O)ccc5c4[C@@]14CCN(CC1CC1)[C@H](C5)[C@]4(O)C3)C[C@@]1(O)[C@H]3Cc4ccc(O)c5c4[C@@]1(CCN3CC1CC1)[C@H]2O5 | 4.5 | 148 | 2.8 | 41 | 79 | 0.14 |  |  | Ke [15]: 11 nM; Ke [16]: 5.7 nM
6 | Oc1ccc2c3c1O[C@H]1c4[nH]ccc4C[C@@]4(O)[C@@H](C2)N(CC2CC2)CC[C@]314 | 32.3 | 49.5 | 155 | 1.5 | 0.3 | 2.1 |  |  | Ke [9]: 3.2 nM; Ke [10]: 0.65 nM
7 | COc1ccc2c3c1O[C@H]1c4[nH]c5c(c4C[C@@]4(O)[C@@H](C2)N(CC2CC2)CC[C@]314)C[C@@]1(O)[C@H]2Cc3ccc(OC)c4c3[C@@]1(CCN2CC1CC1)[C@H]5O4 | 0.6 | 3.8 | 0.8 |  |  |  |  |  | Ke [17]: 7.1 nM
8 | CN1CC[C@]23c4c5ccc(O)c4O[C@H]2c2[nH]c4c(c2C[C@H]3[C@H]1C5)C[C@H]1[C@H]2Cc3ccc(O)c5c3[C@@]1(CCN2C)[C@H]4O5 | 0.85 | 0.79 | 0.68 |  |  |  | 52 | 53 | 
9 | CN1CC[C@]23c4c5ccc(O)c4O[C@H]2c2[nH]c4c(c2C[C@@]3(O)[C@H]1C5)C[C@@]1(O)[C@H]2Cc3ccc(O)c5c3[C@@]1(CCN2C)[C@H]4O5 | 1.1 | 1.6 | 0.88 |  |  |  | 170 | 250 | IC50 [20]: 2630 nM
10 | COc1ccc2c3c1O[C@H]1c4[nH]c5c(c4C[C@H]4[C@@H](C2)N(C)CC[C@]314)C[C@H]1[C@H]2Cc3ccc(OC)c4c3[C@@]1(CCN2C)[C@H]5O4 | 0.93 | 0.43 | 0.51 |  |  |  | 1000 | 330 | 
